Columns and labels:
[1] = target: Delta-type opioid receptor (Rattus norvegicus, UniProt P33533); test: Binding affinity against opioid receptor delta in rats by displacing [3H]DPDPE
[2] = species: Cavia porcellus; test: Concentration required to inhibit electrically induced twitch by 50% in guinea pig ileum(GPI).; type: functional
[3] = target: Mu-type opioid receptor (Rattus norvegicus, UniProt P33535); test: Binding affinity against opioid receptor mu in rats by displacing [3H]-DAGO
[4] = species: Mus musculus; test: Concentration required to inhibit electrically induced twitch by 50% in mouse vas deferens(MVD).; type: functional
In short: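 Mouse vas deferens field-stimulated at 0.1 Hz, 1 ms, 40 V; twitch recorded with an isometric transducer. Peptide doses added to the aerated bath, with three to four washes at 10-min intervals between doses. IC50 from log-dose curves, normalized against a dermorphin or morphine standard run on each tissue.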

Chain of Delta-type opioid receptor (P33533 whole entry): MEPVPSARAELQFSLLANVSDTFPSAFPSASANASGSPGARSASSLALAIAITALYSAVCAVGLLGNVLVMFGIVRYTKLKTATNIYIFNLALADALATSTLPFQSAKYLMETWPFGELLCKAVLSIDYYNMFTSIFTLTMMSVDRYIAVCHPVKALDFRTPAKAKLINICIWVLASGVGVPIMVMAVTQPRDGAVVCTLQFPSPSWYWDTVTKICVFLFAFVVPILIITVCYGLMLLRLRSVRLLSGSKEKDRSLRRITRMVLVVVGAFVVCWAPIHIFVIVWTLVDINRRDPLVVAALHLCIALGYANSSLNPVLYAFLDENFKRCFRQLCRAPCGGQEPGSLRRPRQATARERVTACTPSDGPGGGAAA
Chain of Mu-type opioid receptor (P33535 whole entry): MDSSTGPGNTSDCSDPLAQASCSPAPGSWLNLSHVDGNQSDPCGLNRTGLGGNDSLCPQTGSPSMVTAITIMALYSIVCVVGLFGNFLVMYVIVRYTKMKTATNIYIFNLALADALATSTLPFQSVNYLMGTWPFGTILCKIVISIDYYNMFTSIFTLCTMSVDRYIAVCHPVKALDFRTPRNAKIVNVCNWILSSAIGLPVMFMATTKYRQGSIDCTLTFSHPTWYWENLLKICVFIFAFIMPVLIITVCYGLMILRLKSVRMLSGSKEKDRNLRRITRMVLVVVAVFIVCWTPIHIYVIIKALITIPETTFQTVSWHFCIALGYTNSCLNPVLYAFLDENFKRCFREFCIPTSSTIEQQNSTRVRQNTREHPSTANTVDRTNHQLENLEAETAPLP

SMILES | Ki [1] [nM] | IC50 [2] [nM] | Ki [3] [nM] | IC50 [4] [nM]
CC(C)[C@H](NC(=O)[C@H](CC(=O)O)NC(=O)[C@H](Cc1ccc(Cl)cc1)NC(=O)[C@@H](C)NC(=O)[C@@H](N)Cc1ccc(O)cc1)C(=O)N[C@H](C(=O)NCC(N)=O)C(C)C | 1.58 | 1800 | 287 | 0.16
CC(C)[C@H](NC(=O)[C@H](CCC(=O)O)NC(=O)[C@H](Cc1ccc([N+](=O)[O-])cc1)NC(=O)[C@@H](C)NC(=O)[C@@H](N)Cc1ccc(O)cc1)C(=O)N[C@H](C(=O)NCC(N)=O)C(C)C | 101 | > 10000 | 1430 | 430
CC(C)[C@H](NC(=O)[C@H](CC(=O)O)NC(=O)[C@H](Cc1ccc(N)cc1)NC(=O)[C@@H](C)NC(=O)[C@@H](N)Cc1ccc(O)cc1)C(=O)N[C@H](C(=O)NCC(N)=O)C(C)C | 33.9 | > 10000 | 506 | 1100
CC(C)[C@H](NC(=O)[C@H](CC(=O)O)NC(=O)[C@H](Cc1ccc(F)cc1)NC(=O)[C@@H](C)NC(=O)[C@@H](N)Cc1ccc(O)cc1)C(=O)N[C@H](C(=O)NCC(N)=O)C(C)C | 0.51 | 1100 | 554 | 3.5
CC(C)[C@H](NC(=O)[C@H](CC(=O)O)NC(=O)[C@H](Cc1ccccc1)NC(=O)[C@@H](C)NC(=O)[C@@H](N)Cc1ccc(O)cc1)C(=O)N[C@H](C(=O)NCC(N)=O)C(C)C [DELTORPHIN C] | 0.24 | 420 | 272 | 0.14
CC(C)[C@H](NC(=O)[C@H](CC(=O)O)NC(=O)[C@H](Cc1ccc(Br)cc1)NC(=O)[C@@H](C)NC(=O)[C@@H](N)Cc1ccc(O)cc1)C(=O)N[C@H](C(=O)NCC(N)=O)C(C)C | 2.39 | 7000 | 4790 | 1.1
CC(C)[C@H](NC(=O)[C@H](CCC(=O)O)NC(=O)[C@H](Cc1ccc(N)cc1)NC(=O)[C@@H](C)NC(=O)[C@@H](N)Cc1ccc(O)cc1)C(=O)N[C@H](C(=O)NCC(N)=O)C(C)C | 48.1 | > 10000 | 2460 | 300
CC(C)[C@H](NC(=O)[C@H](CC(=O)O)NC(=O)[C@H](Cc1ccc([N+](=O)[O-])cc1)NC(=O)[C@@H](C)NC(=O)[C@@H](N)Cc1ccc(O)cc1)C(=O)N[C@H](C(=O)NCC(N)=O)C(C)C | 71.8 | > 10000 | 2390 | 1200
CC(C)[C@H](NC(=O)[C@H](CCC(=O)O)NC(=O)[C@H](Cc1ccccc1)NC(=O)[C@H](C)NC(=O)[C@@H](N)Cc1ccc(O)cc1)C(=O)N[C@H](C(=O)NCC(=O)O)C(C)C [DELTORPHINE II] | 0.12 | 5200 |  | 0.75
CC(C)[C@H](NC(=O)[C@H](CC(=O)O)NC(=O)[C@H](Cc1ccc(I)cc1)NC(=O)[C@@H](C)NC(=O)[C@@H](N)Cc1ccc(O)cc1)C(=O)N[C@H](C(=O)NCC(N)=O)C(C)C | 1.62 | > 10000 | 1410 | 17

— ChEMBL document CHEMBL1126113, “Para-substituted Phe3 deltorphin analogues: enhanced selectivity of halogenated derivatives for delta opioid receptor sites” (J Med Chem, 1992)
